Active and inactive are the calls of the source. The calls are words filed in the database; no cut-off is given here.
Experiments:
Mus musculus [1] = assay: Downregulation of iNOS expression in ankle tissue of CII-induced DBA/1J mouse arthritic model at 25 to 50 mg/kg, ip measured 10 days post second CII booster by immunoblot analysis; assay type: functional, organism-based
Mus musculus [2] = assay: Antiarthritic activity in CII-induced DBA/1J mouse arthritic model assessed as decrease in abcess formation at 50 mg/kg, ip measured 10 days post second CII booster by Hematoxylin and eosin staining relative to CII-treated control; assay type: functional, organism-based; design: dose 50 mg/kg
Summary of the method: (§1)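 Mouse type II collagen-induced arthritis; 50 mg/kg dosed by injection. Ankle histology was scored as cumulative arthritis injury scores against the vehicle-treated CII group.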

[3] = target: T1, P2X purinoceptor 7 (Homo sapiens) (UniProt Q99572); assay: Antagonist activity at P2X7 receptor in LPS/IFN-gamma-differentiated human THP1 cells assessed as inhibition of BzATP-induced IL-1beta release at 1 uM preincubated for 30 mins followed by BzATP induction measured after 30 mins by ELISA relative to control; assay type: cell-based; details: THP-1
T1 sequence (whole entry): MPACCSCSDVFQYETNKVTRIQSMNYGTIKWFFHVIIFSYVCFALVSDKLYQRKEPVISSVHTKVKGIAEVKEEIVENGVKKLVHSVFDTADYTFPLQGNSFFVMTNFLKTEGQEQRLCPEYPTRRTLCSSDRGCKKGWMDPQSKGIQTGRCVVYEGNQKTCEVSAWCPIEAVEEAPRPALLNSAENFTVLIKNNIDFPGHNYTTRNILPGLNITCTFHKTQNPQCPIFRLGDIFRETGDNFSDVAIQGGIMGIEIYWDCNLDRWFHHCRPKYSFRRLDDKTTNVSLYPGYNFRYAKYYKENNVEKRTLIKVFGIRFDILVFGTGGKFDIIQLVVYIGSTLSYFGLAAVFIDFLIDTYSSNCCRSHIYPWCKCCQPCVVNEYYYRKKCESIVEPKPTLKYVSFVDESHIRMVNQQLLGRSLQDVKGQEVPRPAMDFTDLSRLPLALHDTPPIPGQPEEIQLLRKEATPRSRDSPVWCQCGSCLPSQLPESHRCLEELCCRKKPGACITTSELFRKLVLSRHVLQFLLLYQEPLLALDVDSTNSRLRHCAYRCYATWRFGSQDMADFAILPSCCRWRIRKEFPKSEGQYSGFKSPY
Summary of the method: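 LPS-primed THP-1 human monocytes were stimulated with BzATP, and IL-1β release was measured by ELISA. Test compound was given at a single concentration of 1 µM, and results are expressed as percent inhibition of BzATP-induced IL-1β release.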

Mus musculus [4] = assay: Antiarthritic activity in CII-induced DBA/1J mouse arthritic model assessed as decrease in periarticular erosion at 50 mg/kg, ip measured 10 days post second CII booster by Hematoxylin and eosin staining relative to CII-treated control; assay type: functional, organism-based; design: dose 50 mg/kg; summary of the method: as §1
[5] = target: T1, P2X purinoceptor 7 (Homo sapiens); assay: Competitive antagonist activity at recombinant human P2X7 receptor expressed in HEK293 cells assessed as inhibition of BzATP-induced intracellular ethidium bromide uptake at 0.1 to 1 uM after 2 hrs by fluorescence assay in presence of BzATP; assay type: cell-based
Summary of the method: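 HEK293 cells stably expressing recombinant human P2X7 were stimulated with BzATP, and ethidium ion accumulation was read as the measure of pore activity.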

inhibition [3]: > 95%
inhibition [5]: Active
Compound: O=C1NC(=O)N(C2CCN(C(=O)c3ccc(Cl)c(C(F)(F)F)c3)CC2)C1Cc1ccc(OS(=O)(=O)c2cccc3cnccc23)cc1 (racemic)
Activity (Mus musculus [1]): Active
Activity (Mus musculus [2]): Active
Activity (Mus musculus [4]): Active
